Calls of active or inactive are those of the source. The calls are words filed in the database; no cut-off is given here.
Tests used:
[1] = Metal chelating activity of the compound assessed as formation of Fe3+ complex by UV-vis spectrometry; assay type: physicochemical
[2] = test system: K562; experiment: Selectivity index, ratio of IC50 for human MRC5 cells to IC50 for human K562 cells; assay type: functional
[3] = test system: HCT-116; experiment: Selectivity index, ratio of IC50 for human MRC5 cells to IC50 for human p53-/- HCT116 cells; assay type: functional
[4] = Metal chelating activity of the compound assessed as formation of Cu2+ complex by UV-vis spectrometry; assay type: physicochemical
[5] = test system: Staphylococcus aureus; experiment: Antimicrobial activity against methicillin-resistant Staphylococcus aureus MRSA 4591 up to 200 uM after 24 to 48 hrs by broth microdilution method; assay type: functional, organism-based
[6] = test system: A549; experiment: Selectivity index, ratio of IC50 for human BJ cells to IC50 for human A549 cells; assay type: functional
[7] = test system: K562; experiment: Cytostatic activity against human K562 cells after 72 hrs by MTT assay; assay type: functional, cell-based; conditions: K562, 72 h
Method in brief: (§1)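 Cells were seeded at 25,000–30,000 per well and pre-incubated for 24 h at 37°C in 5% CO2. Four-fold compound dilutions were added in duplicate and incubated for 72 h. MTT was added for 1–4 h, and formazan was dissolved in 10% aq SDS (pH 5.5) overnight at 37°C. OD was read at 540 nm. IC50 came from dose-response curves, mean ± SD of eight independent experiments.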

[8] = test system: MRC5; experiment: Selectivity index, ratio of IC50 for human MRC5 cells to IC50 for human K562-TAX cells; assay type: functional
[9] = test system: CCRF-CEM; experiment: Induction of apoptosis in human CCRF-CEM cells assessed as apoptotic cells at 5 times IC50 after 24 hrs by propidium iodide staining-based flow cytometry; assay type: functional
Method in brief: (§2)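 Cells were then fixed in 70% ethanol, washed in hypotonic citrate buffer, treated with RNase (50 µg/mL) and stained with propidium iodide. Flow cytometry used a 488 nm laser. Apoptosis was scored as the percentage of particles with propidium content below G0/G1.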

[10] = test system: Staphylococcus aureus; experiment: Antimicrobial activity against Staphylococcus aureus CCM 3953 up to 200 uM after 24 to 48 hrs by broth microdilution method; assay type: functional, organism-based
[11] = test system: Nucleic Acid; experiment: Binding affinity to DNA (unknown origin) assessed as DNA intercalation by UV-visible spectrophotometry in presence of Cu2+; assay type: nucleic-acid assay
[12] = test system: Candida parapsilosis; experiment: Antifungal activity against Candida parapsilosis up to 200 uM after 24 to 48 hrs by broth microdilution method; assay type: functional, organism-based
[13] = test system: CCRF-CEM; experiment: Cell cycle arrest in human CCRF-CEM cells assessed as accumulation at G0/G1 phase at 5 times IC50 after 24 hrs by propidium iodide staining-based flow cytometry; assay type: functional; method in brief: as §2
[14] = test system: Escherichia coli; experiment: Antimicrobial activity against Escherichia coli CCM 3954 up to 200 uM after 24 to 48 hrs by broth microdilution method; assay type: functional, organism-based
[15] = test system: CCRF-CEM; experiment: Cell cycle arrest in human CCRF-CEM cells assessed as accumulation at S phase at 5 times IC50 after 24 hrs by propidium iodide staining-based flow cytometry; assay type: functional; method in brief: as §2
[16] = test system: A549; experiment: Selectivity index, ratio of IC50 for human MRC5 cells to IC50 for human A549 cells; assay type: functional
[17] = Cytostatic activity against human K562-TAX cells after 72 hrs by MTT assay; assay type: functional, cell-based; method in brief: as §1
[18] = test system: CCRF-CEM; experiment: Cytostatic activity against human CCRF-CEM cells after 72 hrs by MTT assay; assay type: functional, cell-based; method in brief: as §1
[19] = test system: CCRF-CEM; experiment: Induction of apoptosis in human CCRF-CEM cells assessed as inhibition of DNA synthesis at 5 times IC50 after 24 hrs by propidium iodide/BrdU staining by flow cytometry; assay type: functional; parameters: scale not given: the % may be the effect or the level left
[20] = test system: BJ; experiment: Selectivity index, ratio of IC50 for human BJ cells to IC50 for human HCT116 cells; assay type: functional
[21] = test system: BJ; experiment: Cytostatic activity against human BJ cells after 72 hrs by MTT assay; assay type: ADME, cell-based; method in brief: as §1
[22] = test system: CCRF-CEM; experiment: Induction of apoptosis in human CCRF-CEM cells assessed as inhibition of DNA synthesis at IC50 after 24 hrs by propidium iodide/BrdU staining by flow cytometry; assay type: functional; parameters: scale not given: the % may be the effect or the level left
[23] = test system: CCRF-CEM; experiment: Induction of apoptosis in human CCRF-CEM cells assessed as inhibition of RNA synthesis at 5 times IC50 after 24 hrs by propidium iodide/BrU staining by flow cytometry; assay type: functional; parameters: scale not given: the % may be the effect or the level left
[24] = Cytostatic activity against human HCT116 cells after 72 hrs by MTT assay; assay type: functional, cell-based; conditions: HCT-116, 72 h; method in brief: as §1
[25] = test system: BJ; experiment: Selectivity index, ratio of IC50 for human BJ cells to IC50 for human p53-/- HCT116 cells; assay type: functional
[26] = test system: A549; experiment: Cytostatic activity against human A549 cells after 72 hrs by MTT assay; assay type: functional, cell-based; conditions: A549, 72 h; method in brief: as §1
[27] = test system: CEM-DNR; experiment: Selectivity index, ratio of IC50 for human MRC5 cells to IC50 for human CEM-DNR cells; assay type: functional
[28] = Metal chelating activity of the compound assessed as formation of Co2+ complex by UV-vis spectrometry; assay type: physicochemical
[29] = Metal chelating activity of the compound assessed as formation of Ca2+ complex by UV-vis spectrometry; assay type: physicochemical
[30] = test system: HCT-116; experiment: Selectivity index, ratio of IC50 for human MRC5 cells to IC50 for human HCT116 cells; assay type: functional
[31] = test system: CCRF-CEM; experiment: Induction of apoptosis in human CCRF-CEM cells assessed as mitotic cells at 5 times IC50 after 24 hrs by pH3Ser10+ labeling-based flow cytometry; assay type: functional
[32] = Metal chelating activity of the compound assessed as formation of Mg2+ complex by UV-vis spectrometry; assay type: physicochemical
[33] = Metal chelating activity of the compound assessed as formation of Ni2+ complex by UV-vis spectrometry; assay type: physicochemical
[34] = test system: Nucleic Acid; experiment: Binding affinity to DNA (unknown origin) assessed as DNA intercalation by UV-visible spectrophotometry in presence of Zn2+; assay type: nucleic-acid assay
[35] = Metal chelating activity of the compound assessed as formation of Fe2+ complex by UV-vis spectrometry; assay type: physicochemical
[36] = test system: CCRF-CEM; experiment: Induction of apoptosis in human CCRF-CEM cells assessed as mitotic cells at IC50 after 24 hrs by pH3Ser10+ labeling-based flow cytometry; assay type: functional
[37] = Metal chelating activity of the compound assessed as formation of Zn2+ complex by UV-vis spectrometry; assay type: physicochemical
[38] = test system: Pichia kudriavzevii; experiment: Antifungal activity against Candida crusei up to 200 uM after 24 to 48 hrs by broth microdilution method; assay type: functional, organism-based
[39] = test system: Nucleic Acid; experiment: Binding affinity to DNA (unknown origin) assessed as DNA intercalation by UV-visible spectrophotometry in presence of Ni2+; assay type: nucleic-acid assay
[40] = test system: Candida tropicalis; experiment: Antifungal activity against Candida tropicalis up to 200 uM after 24 to 48 hrs by broth microdilution method; assay type: functional, organism-based
[41] = test system: CCRF-CEM; experiment: Induction of apoptosis in human CCRF-CEM cells assessed as inhibition of RNA synthesis at IC50 after 24 hrs by propidium iodide/BrU staining by flow cytometry; assay type: functional; parameters: scale not given: the % may be the effect or the level left
[42] = test system: BJ; experiment: Selectivity index, ratio of IC50 for human BJ cells to IC50 for human CCRF-CEM cells; assay type: functional; conditions: pooled result: one value given for 2 cell lines, strains, targets or settings
[43] = test system: Nucleic Acid; experiment: Binding affinity to DNA (unknown origin) assessed as DNA intercalation by UV-visible spectrophotometry; assay type: nucleic-acid assay
[44] = test system: BJ; experiment: Selectivity index, ratio of IC50 for human BJ cells to IC50 for human K562-TAX cells; assay type: functional

O=C(N/N=C/c1ccccc1O)c1ccc2c3c(ccc2c1)N1Cc2c(ccc4cc(C(=O)N/N=C/c5ccccc5O)ccc24)N(C3)C1
Activity [1]: Active
Ratio IC50 [2]: 0.6
Ratio IC50 [3]: 1.7
Activity [4]: Active
Activity [5]: inactive
Ratio IC50 [6]: 0.3
IC50 [7]: 580 nM
Ratio IC50 [8]: 0.4
Activity [9]: 50.23%
Activity [10]: inactive
Activity [11]: Active
Activity [12]: inactive
Activity [13]: 43.33%
Activity [14]: inactive
Activity [15]: 37.75%
Ratio IC50 [16]: 0.3
IC50 [17]: 830 nM
IC50 [18]: 360 nM
Activity [19]: 5.94%
Ratio IC50 [20]: 0.8
IC50 [21]: 270 nM
Activity [22]: 50.71%
Activity [23]: 83.92%
IC50 [24]: 390 nM
Ratio IC50 [25]: 1.7
IC50 [26]: 980 nM
Ratio IC50 [27]: 0.1
Activity [28]: Active
Activity [29]: Not Active
Ratio IC50 [30]: 0.8
Activity [31]: 0.01%
Activity [32]: Not Active
Activity [33]: Active
Activity [34]: Active
Activity [35]: Not Active
Activity [36]: 0.62%
Activity [37]: Active
Activity [38]: inactive
Activity [39]: Active
Activity [40]: inactive
Activity [41]: 59.79%
Ratio IC50 [42]: 0.9
Activity [43]: inactive
Ratio IC50 [44]: 0.4

Cc1ccc(O)c(/C=N/NC(=O)c2ccc3c4c(ccc3c2)N2Cc3c(ccc5cc(C(=O)N/N=C/c6cc(C)ccc6O)ccc35)N(C4)C2)c1
Activity [1]: Active
Ratio IC50 [2]: 0.5
Ratio IC50 [3]: 1.1
Activity [4]: Active
Activity [5]: inactive
Ratio IC50 [6]: 0.9
IC50 [7]: 900 nM
Ratio IC50 [8]: 0.4
Activity [9]: 54.07%
Activity [10]: inactive
Activity [11]: Active
Activity [12]: inactive
Activity [13]: 38.43%
Activity [14]: inactive
Activity [15]: 46.78%
Ratio IC50 [16]: 0.9
IC50 [17]: 1140 nM
IC50 [18]: 580 nM
Activity [19]: 5.17%
Ratio IC50 [20]: 0.8
IC50 [21]: 690 nM
Activity [22]: 38.67%
Activity [23]: 26.44%
IC50 [24]: 620 nM
Ratio IC50 [25]: 1.1
IC50 [26]: 540 nM
Ratio IC50 [27]: 0.1
Activity [28]: Active
Activity [29]: Not Active
Ratio IC50 [30]: 0.8
Activity [31]: 0.22%
Activity [32]: Not Active
Activity [33]: Active
Activity [34]: Active
Activity [35]: Not Active
Activity [36]: 1.04%
Activity [37]: Active
Activity [38]: inactive
Activity [39]: Active
Activity [40]: inactive
Activity [41]: 33.57%
Ratio IC50 [42]: 0.8
Activity [43]: inactive
Ratio IC50 [44]: 0.4

Source: ChEMBL document CHEMBL3400013, “Synthesis and biological activity evaluation of hydrazone derivatives based on a Tröger's base skeleton” (Bioorg Med Chem, 2015)
